Assay results from ChEMBL document CHEMBL1154743, “A novel potent nicotinamide phosphoribosyltransferase inhibitor synthesized via click chemistry” (J Med Chem, 2010).
Calls of active or inactive are those of the source. The calls are words filed in the database; no cut-off is given here.

What was measured:
SH-SY5Y [1] = experiment: Cytotoxicity against human SH-SY5Y cells assessed as cell viability after 48 hrs by MTT assay; type: functional, cell-based
Procedure, shortened: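 SH-SY5Y cells incubated with compound for 48 h and viability measured by MTT. Values are mean ± SEM of 8-12 determinations.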

SH-SY5Y [2] = experiment: Cytotoxicity against human SH-SY5Y cells assessed as reduction of total cellular NAD(P) level at 1 uM relative to control; type: functional; design: scale not given: the % may be the effect or the level left
SH-SY5Y [3] = experiment: Cytotoxicity against human SH-SY5Y cells assessed as reduction of total cellular NAD(P) level at 300 nM relative to control; type: functional; design: scale not given: the % may be the effect or the level left
Procedure, shortened: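 Total cellular NAD levels in SH-SY5Y cells screened at a single fixed concentration of 300 nM. Expressed relative to control, n = 10.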

SH-SY5Y [4] = experiment: Cytotoxicity against human SH-SY5Y cells assessed as cell viability after 48 hrs by MTT assay relative to control in presence of NAD; type: functional
A549 = experiment: Growth inhibition of human A549 cells by sulforhodamine B assay; type: functional
HOP-62 = experiment: Growth inhibition of human HOP62 cells by sulforhodamine B assay; type: functional
HOP-92 = experiment: Growth inhibition of human HOP92 cells by sulforhodamine B assay; type: functional
NCI-H226 = experiment: Growth inhibition of human NCI-H226 cells by sulforhodamine B assay; type: functional
NCI-H23 = experiment: Growth inhibition of human NCI-H23 cells by sulforhodamine B assay; type: functional
NCI-H322M = experiment: Growth inhibition of human NCI-H322M cells by sulforhodamine B assay; type: functional
COLO 205 = experiment: Growth inhibition of human COLO205 cells by sulforhodamine B assay; type: functional
KM12 = experiment: Growth inhibition of human KM12 cells by sulforhodamine B assay; type: functional
SF-295 = experiment: Growth inhibition of human SF295 cells by sulforhodamine B assay; type: functional
SF-539 = experiment: Growth inhibition of human SF539 cells by sulforhodamine B assay; type: functional
SNB-75 = experiment: Growth inhibition of human SNB75 cells by sulforhodamine B assay; type: functional
U-251 = experiment: Growth inhibition of human U251 cells by sulforhodamine B assay; type: functional
LOX IMVI = experiment: Growth inhibition of human LOXIMVI cells by sulforhodamine B assay; type: functional
Malme-3M = experiment: Growth inhibition of human MALME-3M cells by sulforhodamine B assay; type: functional
M14 = experiment: Growth inhibition of human M14 cells by sulforhodamine B assay; type: functional
SK-MEL-2 = experiment: Growth inhibition of human SK-MEL-2 cells by sulforhodamine B assay; type: functional
SK-MEL-28 = experiment: Growth inhibition of human SK-MEL-28 cells by sulforhodamine B assay; type: functional
SK-MEL-5 = experiment: Growth inhibition of human SK-MEL-5 cells by sulforhodamine B assay; type: functional; conditions: read-out: LC50 (the source's name)
UACC-62 = experiment: Growth inhibition of human UACC62 cells by sulforhodamine B assay; type: functional
OVCAR-4 = experiment: Growth inhibition of human OVCAR4 cells by sulforhodamine B assay; type: functional
OVCAR-8 = experiment: Growth inhibition of human OVCAR8 cells by sulforhodamine B assay; type: functional
NCI/ADR-RES = experiment: Growth inhibition of human NCI/ADR-RES cells by sulforhodamine B assay; type: functional
786-0 = experiment: Growth inhibition of human 786-0 cells by sulforhodamine B assay; type: functional
ACHN = experiment: Growth inhibition of human ACHN cells by sulforhodamine B assay; type: functional
UO-31 = experiment: Growth inhibition of human UO31 cells by sulforhodamine B assay; type: functional
PC-3 = experiment: Growth inhibition of human PC3 cells by sulforhodamine B assay; type: functional
MCF7 = experiment: Growth inhibition of human MCF7 cells by sulforhodamine B assay; type: functional
MDA-MB-231 = experiment: Growth inhibition of human MDA-MB-231 cells by sulforhodamine B assay; type: functional
[5] = Growth inhibition of human Hs 578T cells by sulforhodamine B assay; type: functional
BT-549 = experiment: Growth inhibition of human BT549 cells by sulforhodamine B assay; type: functional
T47D = experiment: Growth inhibition of human T47D cells by sulforhodamine B assay; type: functional
SH-SY5Y [6] = experiment: Induction of autophagy in human SH-SY5Y cells assessed as LC3/phosphotidylethanolamine coupling after 40 hrs by Western blot analysis; type: functional, cell-based
Procedure, shortened: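 Western blot of LC3-I and LC3-II, with tubulin as reference, in untreated and treated cells exposed to 10 nM compound. Six independent experiments were run, using two LC3 antibodies from different sources.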

SH-SY5Y [7] = experiment: Induction of autophagy in human SH-SY5Y cells expressing EGFP-LC3 assessed as colocalization of autophagic vacuoles with lysosomes in acidic compartment of cell at 10 nM; type: functional, cell-based
[8] = read-out: LC50 (the source's name)

O=C(CCCCCCCn1cc(-c2cccnc2)nn1)Nc1ccccc1-c1ccccc1
IC50 (SH-SY5Y [1]): 0.0038 µM
Activity (SH-SY5Y [2]): 11.6%
Activity (SH-SY5Y [3]): 9.9%
Activity (SH-SY5Y [4]): 97%
GI50 (A549): 2.1 µM
TGI (A549): > 100 µM
CC50 (A549; [8]): > 100 µM
GI50 (HOP-62): 23.8 µM
TGI (HOP-62): > 100 µM
CC50 (HOP-62; [8]): > 100 µM
GI50 (HOP-92): 97.4 µM
TGI (HOP-92): > 100 µM
CC50 (HOP-92; [8]): > 100 µM
GI50 (NCI-H226): 15.5 µM
TGI (NCI-H226): 51.7 µM
CC50 (NCI-H226; [8]): > 100 µM
GI50 (NCI-H23): 15.1 µM
TGI (NCI-H23): > 100 µM
CC50 (NCI-H23; [8]): > 100 µM
GI50 (NCI-H322M): 23.1 µM
TGI (NCI-H322M): > 100 µM
CC50 (NCI-H322M; [8]): > 100 µM
GI50 (COLO 205): 1.18 µM
TGI (COLO 205): 36 µM
CC50 (COLO 205; [8]): > 100 µM
GI50 (KM12): 1.03 µM
TGI (KM12): 27.2 µM
CC50 (KM12; [8]): > 100 µM
GI50 (SF-295): 0.655 µM
TGI (SF-295): > 100 µM
CC50 (SF-295; [8]): > 100 µM
GI50 (SF-539): 0.0618 µM
TGI (SF-539): > 100 µM
CC50 (SF-539; [8]): > 100 µM
GI50 (SNB-75): 29.8 µM
TGI (SNB-75): > 100 µM
CC50 (SNB-75; [8]): > 100 µM
GI50 (U-251): 0.521 µM
TGI (U-251): > 100 µM
CC50 (U-251; [8]): > 100 µM
GI50 (LOX IMVI): 10.1 µM
TGI (LOX IMVI): > 100 µM
CC50 (LOX IMVI; [8]): > 100 µM
GI50 (Malme-3M): 12.2 µM
TGI (Malme-3M): 62.8 µM
CC50 (Malme-3M; [8]): > 100 µM
GI50 (M14): 0.166 µM
TGI (M14): 20.7 µM
CC50 (M14; [8]): > 100 µM
GI50 (SK-MEL-2): 12.8 µM
TGI (SK-MEL-2): 46.2 µM
CC50 (SK-MEL-2; [8]): 57 µM
GI50 (SK-MEL-28): 1.59 µM
TGI (SK-MEL-28): > 100 µM
CC50 (SK-MEL-28; [8]): > 100 µM
CC50 (SK-MEL-5): 42.4 µM
GI50 (UACC-62): 13.3 µM
TGI (UACC-62): 51.4 µM
CC50 (UACC-62; [8]): > 100 µM
GI50 (OVCAR-4): 31.6 µM
TGI (OVCAR-4): > 100 µM
CC50 (OVCAR-4; [8]): > 100 µM
GI50 (OVCAR-8): 0.0574 µM
TGI (OVCAR-8): > 38 µM
CC50 (OVCAR-8; [8]): > 100 µM
GI50 (NCI/ADR-RES): 0.0814 µM
TGI (NCI/ADR-RES): 33.1 µM
CC50 (NCI/ADR-RES; [8]): > 100 µM
GI50 (786-0): 7.33 µM
TGI (786-0): > 100 µM
CC50 (786-0; [8]): > 100 µM
GI50 (ACHN): 18.7 µM
TGI (ACHN): > 100 µM
CC50 (ACHN; [8]): > 100 µM
GI50 (UO-31): 16.9 µM
TGI (UO-31): 93 µM
CC50 (UO-31; [8]): > 100 µM
GI50 (PC-3): 0.467 µM
TGI (PC-3): 42.8 µM
CC50 (PC-3; [8]): > 100 µM
GI50 (MCF7): 3.42 µM
TGI (MCF7): 50.1 µM
CC50 (MCF7; [8]): > 100 µM
GI50 (MDA-MB-231): 20.9 µM
TGI (MDA-MB-231): > 100 µM
CC50 (MDA-MB-231; [8]): > 100 µM
GI50 [5]: 20.4 µM
TGI [5]: > 100 µM
CC50 [5, 8]: > 100 µM
GI50 (BT-549): 1.7 µM
TGI (BT-549): 39.3 µM
CC50 (BT-549; [8]): > 100 µM
GI50 (T47D): 1.23 µM
TGI (T47D): 16 µM
CC50 (T47D; [8]): > 100 µM
Activity (SH-SY5Y [6]): Active
Activity (SH-SY5Y [7]): Active
